Test results reported in PMC4238911 (Cancer chemotherapy and pharmacology, 2011).
Read-outs that look alike come from different tables or passages of the source.

What was measured:
[1] = test system: refractory high-risk neuroblastoma; experiment: Tumor response; format: in vivo, human
Method in brief: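 Children received the oral test compound BID, 5 of 7 days, in 28-day cycles at 25–120 mg/M2/dose (3 + 3 escalation). Response was assessed after cycles 1, 2, 4 and 8, then every 4th cycle. Scoring used NANT criteria (modified International Neuroblastoma Response Criteria), with RECIST for measurable CT/MRI tumor and Curie score for MIBG lesions.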

[2] = Plasma pharmacokinetics of lestaurtinib; conditions: human, po
Trk kinase domain = conditions: cited from earlier work
clinical = conditions: human, in vivo, po
[3] = previous trials; cited from earlier work
[4] = test system: JAK2-mutated (JAK2^V617F) myelofibrosis; conditions: 22 patients; cited from earlier work
TrkB = TrkB (Homo sapiens, UniProt Q16620); format: cell-based
Sequence of TrkB (Q16620 32-822, species assumed): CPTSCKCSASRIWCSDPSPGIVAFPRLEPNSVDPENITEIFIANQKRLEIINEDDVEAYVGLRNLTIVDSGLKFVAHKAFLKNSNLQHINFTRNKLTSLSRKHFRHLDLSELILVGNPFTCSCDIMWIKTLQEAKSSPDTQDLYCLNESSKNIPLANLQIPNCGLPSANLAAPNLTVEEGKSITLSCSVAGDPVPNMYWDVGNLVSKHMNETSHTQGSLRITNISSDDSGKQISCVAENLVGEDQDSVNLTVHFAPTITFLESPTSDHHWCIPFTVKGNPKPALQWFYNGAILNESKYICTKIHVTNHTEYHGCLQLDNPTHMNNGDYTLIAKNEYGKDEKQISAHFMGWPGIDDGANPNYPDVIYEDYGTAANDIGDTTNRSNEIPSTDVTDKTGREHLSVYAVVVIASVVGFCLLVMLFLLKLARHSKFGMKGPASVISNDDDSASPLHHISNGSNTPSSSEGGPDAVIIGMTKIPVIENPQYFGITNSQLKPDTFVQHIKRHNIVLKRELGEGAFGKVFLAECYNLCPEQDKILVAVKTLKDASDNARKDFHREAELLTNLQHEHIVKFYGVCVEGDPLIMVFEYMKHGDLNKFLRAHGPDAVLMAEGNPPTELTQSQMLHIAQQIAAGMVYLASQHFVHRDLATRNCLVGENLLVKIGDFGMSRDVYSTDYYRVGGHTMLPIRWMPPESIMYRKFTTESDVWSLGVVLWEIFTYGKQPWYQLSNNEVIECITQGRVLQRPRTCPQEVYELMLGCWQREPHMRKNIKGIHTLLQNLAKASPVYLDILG

[5] = subjects of N = 46, all dose levels
[6] = the other subject with mixed response, complete marrow response

## C[C@]12O[C@H](C[C@]1(O)CO)n1c3ccccc3c3c4c(c5c6ccccc6n2c5c31)CNC4=O [lestaurtinib, Lestaurtinib]
[1]; 10 of 26 subjects at doses ≥ 70 mg/M^2/dose BID, range 5–28
  Duration of prolonged control of disease, median: 10 cycles
[1]; dose level 1–3, of total subjects at these dose levels
  Response/SD > 5 months: 0/9 (total subjects at dose levels 1–3)
[1]; dose level 4–5 (2 SD)
  Response/SD > 5 months: 2/22 (2 SD)
[1]; dose level 5a–8 (2 PR, 2 Mixed, 4 SD)
  Response/SD > 5 months: 8/16 (2 PR, 2 Mixed, 4 SD)
[1]; dose levels > 5, 10 of 26 subjects
  Subjects who maintained a response or SD for at least 5 cycles: 38.5%
[1]; dose levels ≥ 5a, 8/16
  Patients who maintained a response or SD: 50%
[1]; dose levels ≥ 5a, 8/16 patients
  Duration of maintained response or SD, median: 10 months
[1]; doses ≥ 70 mg/M^2/dose BID, 10 of 26 subjects
  Subjects with prolonged control of disease: 38.5%
[1]; nine subjects at dose levels ≥ 5
  Duration of prolonged stable disease, median: 6 cycles
[1]; one subject with prolonged stable disease, decreased from 75
  Marrow tumor content after treatment: 2%
[1]; second subject with PR
  Urine catecholamine response: reduction in HVA: 15%
  Urine catecholamine response: reduction in VMA: 44%
[1]; six subjects, range 5–13
  Duration of prolonged stable disease, median: 7 cycles
[1]; subjects of 46
  Number of treatment courses prior to PD: ≥17 months: 3/46
[1]; subjects of 46, one of 3 stopped therapy after 13 cycles due to toxicity
  Number of treatment courses prior to PD: 11–16 months: 3 ^b/46
[1]; subjects of 46, one of 11 stopped therapy after 5 cycles due to toxicity
  Number of treatment courses prior to PD: 4–10 months: 11 ^a/46
[1]; [5]
  Best overall response: Mixed: 3/46
  Best overall response: PR: 2/46
  Best overall response: Progressive disease: 21/46
  Best overall response: Stable disease: 20/46
[1]; [6]
  Urine catecholamines: reduction in HVA: 15%
  Urine catecholamines: reduction in VMA: 45%
[2]
  Tmax: 1 to 2 h
[2]; 25 mg/m2
  AUC(0-inf): 39500 ng·h/mL
  Cmax: 2400 ng/mL
[2]; 35 mg/m2
  AUC(0-inf): 41300 ng·h/mL
[2]; 45 mg/m2
  AUC(0-inf): 16400 ng·h/mL
  AUC(0-t): 15900 ng·h/mL
  Tmax: 1 h
[2]; 55 mg/m2
  AUC(0-inf): 40800 ng·h/mL
  Cmax: 4900 ng/mL
[2]; 62.5 mg/m2
  AUC(0-t): 26600 ng·h/mL
  Tmax: 1 h
[2]; 70 mg/m2
  AUC(0-inf): 15800 ng·h/mL
  AUC(0-t): 15000 ng·h/mL
  Cmax: 3810 ng/mL
[2]; 77.5 mg/m2
  Cmax: 3680 ng/mL
  Tmax: 2 h
[2]; 85 mg/m2
  AUC(0-inf): 15600 ng·h/mL
  Cmax: 3460 ng/mL
  Tmax: 1 h
[2]; 92.5 mg/m2
  AUC(0-t): 37100 ng·h/mL
  Cmax: 8740 ng/mL
  Tmax: 1 h
[2]; 120 mg/m2
  AUC(0-inf): 39500 ng·h/mL
  AUC(0-t): 34900 ng·h/mL
  Tmax: 1.5 h
Trk kinase domain
  Concentration that competitively inhibits ATP binding to the Trk kinase domain: nanomolar concentrations
clinical; 25 mg/m2
  AUC(0-t): 29500 ng·h/mL
  Tmax: 1.5 h
  half-life: 10.5 ± 3.6 h
clinical; 35 mg/m2
  AUC(0-t): 37500 ng·h/mL
  Cmax: 3390 ng/mL
  Tmax: 2 h
  half-life: 7 h
clinical; 45 mg/m2
  Cmax: 3060 ng/mL
  half-life: 4.5 ± 1.2 h
clinical; 55 mg/m2
  AUC(0-t): 34900 ng·h/mL
  Tmax: 1 h
  half-life: 6 ± 3.4 h
clinical; 62.5 mg/m2
  AUC(0-inf): 28900 ng·h/mL
  Cmax: 4500 ng/mL
  half-life: 4.3 ± 0.9 h
clinical; 70 mg/m2
  Tmax: 1 h
  half-life: 3.6 ± 1.4 h
clinical; 77.5 mg/m2
  AUC(0-inf): 54800 ng·h/mL
  AUC(0-t): 47500 ng·h/mL
  half-life: 8.2 h
clinical; 85 mg/m2
  AUC(0-t): 15500 ng·h/mL
  half-life: 3.9 h
clinical; 92.5 mg/m2
  AUC(0-inf): 51500 ng·h/mL
  half-life: 4.3 h
clinical; 120 mg/m2
  Cmax: 3510 ng/mL
  half-life: 7.9 h
[3]
  Patients with grade 1/2 elevated LFTs possibly related to lestaurtinib: ≤ 30%
5 subjects, all dose levels
  Subjects with transaminase elevation grade 3/4 or dose limiting: 11%
10 dose levels, 25–120 mg/M^2/dose BID
  MTD: no MTD was defined
30 subjects, all dose levels
  Subjects with transaminase elevation grade 1/2: 64%
After prolonged treatment at higher dose levels
  Subjects with reversible pancreatitis (grade 2): 3 subjects
All dose levels
  Hematologic DLTs: no hematologic DLTs identified
Dose level 4, 55 mg/M^2/dose BID, 7 subjects entered
  # subjects with DLT during course 1: 7 (1)
Dose level 5, 70 mg/M^2/dose BID, 10 subjects entered
  # subjects with DLT during course 1: 10 (2)
Dose level 8, 120 mg/M^2/dose BID, 6 subjects entered
  # subjects with DLT during course 1: 6 (1)
Of 47 enrolled
  Subjects who came off study for toxicity: three
[4]
  Median duration of response: 14 months
  Overall response rate: 27%
TrkB; 1 h post-dosing, 120 mg/M^2
  Plasma inhibition of phospho-TrkB activity: uniform inhibition
TrkB; plasma 1 h after lestaurtinib, days 5 and 26, all ten dose levels, 31 subjects
  Inhibition of phosphorylation of TrkB by immunoblotting: evident only in cells exposed to plasma from subjects treated at dose levels ≥ 6
TrkB; pre-drug/trough plasma samples, twice daily dosing
  Sustained suppression of TrkB phosphorylation: not evident
